Holding throughout (type): functional
One test relates to DU-145. Put plainly: Anticancer activity against human DU145 cells assessed as mean cell growth at 10^-5 M after 48 hrs by SRB assay. The essentials:
(§1)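 NCI-60 primary screen run to the US NCI protocol. Compound added at a single concentration of 10^-5 M and cultures incubated 48 h. The end point was sulforhodamine B (SRB) protein staining, reported as percent growth of treated cells relative to untreated control cells.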
For orientation: The SRB assay estimates cell density from bound dye.

In the next test the test system is NCI-H522. Put plainly: Anticancer activity against human NCI-H522 cells assessed as mean cell growth at 10^-5 M after 48 hrs by SRB assay. The essentials:
as §1

In a further test the test system is T47D. Nature of the test: Anticancer activity against human T47D cells assessed as mean cell growth at 10^-5 M after 48 hrs by SRB assay. The method in brief: as §1
A further test has as its system ACHN. Put plainly: Anticancer activity against human ACHN cells assessed as mean cell growth at 10^-5 M after 48 hrs by SRB assay. The essentials:
as §1

The test system of another test is A498. Nature of the test: Anticancer activity against human A498 cells assessed as mean cell growth at 10^-5 M after 48 hrs by SRB assay. The method in brief:
as §1

A further test deals with MCF7. Put plainly: Anticancer activity against human MCF7 cells assessed as mean cell growth at 10^-5 M after 48 hrs by SRB assay. The essentials: as §1
The next test relates to MDA-MB-468. Put plainly: Anticancer activity against human MDA-MB-468 cells assessed as mean cell growth at 10^-5 M after 48 hrs by SRB assay. The method in brief:
as §1

A further test deals with IGROV-1. Put plainly: Anticancer activity against human IGROV1 cells assessed as mean cell growth at 10^-5 M after 48 hrs by SRB assay. The essentials: as §1
The next test has as its system SR. Nature of the test: Anticancer activity against human SR cells assessed as mean cell growth at 10^-5 M after 48 hrs by SRB assay. The essentials:
as §1

The test system of a further test is COLO 205. Nature of the test: Anticancer activity against human COLO205 cells assessed as mean cell growth at 10^-5 M after 48 hrs by SRB assay. The essentials:
as §1

Results on 17 compounds are retold here after ChEMBL document CHEMBL1799966, “Synthesis and anticancer activity of oxindole derived imidazo[1,5-a]pyrazines” (Eur J Med Chem, 2011).

`Cc1ccc(-c2nc(/C=C3/C(=O)Nc4ccccc43)c3ccccn23)cc1`: the Activity in the test on DU-145 is 78.55%. `CN1C(=O)/C(=C/c2nc(-c3ccccc3F)n3ccccc23)c2ccccc21`: the Activity in the test on DU-145 is given as 84.72%.

Regarding `COc1ccc(-c2nc(/C=C3/C(=O)N(C)c4ccccc43)c3ccccn23)cc1OC`, the Activity with NCI-H522 is given as 103.43%.

For the compound `CN1C(=O)/C(=C/c2nc(-c3ccccc3)n3ccccc23)c2ccccc21`, the Activity with T47D is 85.21%. `O=C1Nc2ccc(F)cc2/C1=C\c1nc(-c2ccccc2F)n2ccccc12`: in the test on DU-145, the Activity stood at 80.9%. In the case of `COc1ccc(-c2nc(/C=C3/C(=O)Nc4ccccc43)c3ccccn23)cc1`, the Activity in the test on ACHN was 72.54%. With `O=C1Nc2ccc(F)cc2/C1=C\c1nc(-c2ccc(F)cc2)n2ccccc12`, the Activity in the test with A498 is 97.53%.

In the case of `COc1ccc(-c2nc(/C=C3/C(=O)Nc4ccccc43)c3ccccn23)cc1OC`, in the test on MCF7, the Activity is listed as 82.66%. `O=C1Nc2ccccc2/C1=C\c1nc(-c2ccc(F)cc2)n2ccccc12`: the Activity with MDA-MB-468 is given as 39.31%. For the compound `Cc1ccc(-c2nc(/C=C3/C(=O)N(C)c4ccc(F)cc43)c3ccccn23)cc1`, the Activity with NCI-H522 is on record as 99.39%. Consider `O=C1Nc2ccccc2/C1=C\c1nc(-c2ccccc2)n2ccccc12`, for which the Activity in the test with MDA-MB-468 stood at 87.51%. Regarding `COc1ccc(-c2nc(/C=C3/C(=O)Nc4ccc(F)cc43)c3ccccn23)cc1`, in the test on MCF7, the Activity worked out at 101.96%.

Consider `CN1C(=O)/C(=C/c2nc(-c3cccc(F)c3)n3ccccc23)c2ccccc21`, for which the Activity in the test on IGROV-1 was determined as 70.98%. In the case of `COc1cc(-c2nc(/C=C3/C(=O)N(C)c4ccccc43)c3ccccn23)cc(OC)c1OC`, the Activity with SR was 98.17%.

As for `CN1C(=O)/C(=C/c2nc(-c3ccccc3F)n3ccccc23)c2cc(F)ccc21`, the Activity in the test on COLO 205 was 99.95%. For `COc1ccc(-c2nc(/C=C3/C(=O)N(C)c4ccccc43)c3ccccn23)cc1`, the Activity in the test on SR amounted to 77.31%. On to `Cc1ccc(-c2nc(/C=C3/C(=O)Nc4ccc(F)cc43)c3ccccn23)cc1`, for which the Activity in the test on DU-145 was 74.57%.
